PRMT1 FP inh – inhibitors of human PRMT1. Q99873. recombinant PRMT1, activity-based probe fluorescence polarization. 370,000 tested, 1.3% active. AID 652257. inhibition, % at 2.79 µM;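 active means inhibition above about 21% made by adding two undisclosed values, limit read from the data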
Target sequence (Q99873 whole entry, looked up): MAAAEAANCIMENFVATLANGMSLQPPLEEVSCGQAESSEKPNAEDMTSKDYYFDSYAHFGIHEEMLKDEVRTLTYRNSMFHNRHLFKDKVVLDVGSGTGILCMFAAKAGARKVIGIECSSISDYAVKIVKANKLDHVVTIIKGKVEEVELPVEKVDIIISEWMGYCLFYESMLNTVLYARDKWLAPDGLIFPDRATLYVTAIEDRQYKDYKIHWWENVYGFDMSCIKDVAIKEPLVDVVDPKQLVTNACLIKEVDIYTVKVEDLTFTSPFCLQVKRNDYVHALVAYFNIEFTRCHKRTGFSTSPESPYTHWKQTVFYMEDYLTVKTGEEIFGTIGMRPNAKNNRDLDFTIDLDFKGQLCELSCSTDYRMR
HTRA1 inh – blocks human HTRA1 serine peptidase | AID 504803 | 340,000 tested, 0.5% active | recombinant HTRA1, FP-rhodamine activity-based probe, fluorescence polarization | inhibition, % at 5.96 µM | Q92743; in the data active means inhibition above about 36%;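 further: 0% = enzyme with DMSO and 100% = wells lacking enzyme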
TCR-CD3 inh – inhibitors of human TCR-CD3 interaction; TAMRA-labeled TCR probe fluorescence, biochemical; inhibition, % at 9.4 µM; 360,000 tested, 0.37% active; AID 651800; in the data active means inhibition above about 19%;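 further: recombinant mutant TCR 2C K166C tagged with TAMRA read by polarization; 0% = receptor in buffer alone and 100% = receptor with positive control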
ABHD4 inh – ABHD4 (mouse) inhibition, primary FP screen; inhibition, % at 8.92 µM; Q8VD66; 370,000 tested, 0.54% active; purified mABHD4, FP-Rh probe fluorescence polarization;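 active means inhibition exceeding the mean over every tested compound plus 3 SD, cut at about 30% in these data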;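 further: 0% = plate median of compound wells and 100% = S159A mutant with DMSO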
Target sequence (Q8VD66 whole entry, looked up): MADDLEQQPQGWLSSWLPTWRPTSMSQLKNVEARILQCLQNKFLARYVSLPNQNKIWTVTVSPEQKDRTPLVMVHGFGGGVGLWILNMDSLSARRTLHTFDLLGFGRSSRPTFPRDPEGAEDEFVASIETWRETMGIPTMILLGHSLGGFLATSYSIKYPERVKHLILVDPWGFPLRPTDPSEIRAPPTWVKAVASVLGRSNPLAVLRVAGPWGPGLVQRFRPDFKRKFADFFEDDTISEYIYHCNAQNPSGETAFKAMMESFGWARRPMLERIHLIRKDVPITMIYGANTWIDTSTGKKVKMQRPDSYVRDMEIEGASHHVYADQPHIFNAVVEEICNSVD
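Assay system: wild-type mouse ABHD4 protein; compound: single nominal dose of 8.92 µM, 0.89% DMSO final; schedule: 45 min + 60 min at 25 °C; measured by: FP readout, ex 525 nm / em 598 nm; evaluation: % inhibition of FP-Rh probe binding versus controls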
rCAG RNA binder – molecules binding r(CAG) RNA repeats | 370,000 tested, 1.3% active | r(CAG) RNA repeat, TO-PRO-1 dye displacement fluorescence | inhibition, % at 3 µM | AID 651821;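 active means inhibition above the plate cutoff, the mean of all test compounds on that plate plus 3 SD, cut at about 35% in these data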;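 further: 0% = DMSO alone and 100% = 100 µM mitoxantrone as full dye displacement; higher means more dye released from RNA so lower well fluorescence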
SIAE inh – human SIAE inhibition, primary screen. Q9HAT2. SIAE FP-Rh probe binding, fluorescence polarization. inhibition, % at 9.66 µM. 370,000 tested, 0.69% active. AID 1053197;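 active means inhibition above a cutoff: mean of compounds within the control limits plus 3 SD of those, cut at about 17% in these data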;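 further: 0% = plate median of compound wells and 100% = probe without SIAE protein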
rCAG binder conf – r(CAG) RNA repeat binding, confirmation | shares compounds with rCAG RNA binder | TO-PRO-1 dye displacement fluorescence | inhibition, % at 3 µM | 4,300 tested, 70% active | AID 652065;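 active means inhibition above a per-plate cutoff, the mean inhibition of sample wells plus 3 SD, cut at about 35% in these data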;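 further: loss of TO-PRO-1 fluorescence as compound displaces dye from 1x1 AA loop RNA; 0% = DMSO only wells and 100% = 100 µM mitoxantrone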
DNA CAG counter – disrupts DNA CAG TO-PRO-1 complex, flagging rCAG hits; shares compounds with rCAG RNA binder; d(CAG) DNA oligo TO-PRO-1 dye displacement, fluorescence; inhibition, % at 3 µM; 4,300 tested, 94% active; AID 652068;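 active means inhibition above its plate's cutoff, the mean test-well inhibition plus 3 SD, cut at about 4.8% in these data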;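 further: 0% = DNA dye mix with DMSO and 100% = 100 µM mitoxantrone; hits displace the dye from DNA and so lower well fluorescence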
* marks the source's active call; other numbers are inactive results. In the library only some 3.5% were active in any assay of this set; here they are far more common.

`Cc1ccc(OCc2nnc(SCC(=O)Nc3ccc(OCc4ccccc4)cc3)n2-c2ccc(Cl)cc2)cc1` gave PRMT1 FP inh 4.3, ABHD4 inh 3.7, rCAG RNA binder 7.9 and SIAE inh -3.1.
C=CCNC(=O)c1onc(CSc2ccccc2F)c1C(=O)O was read as PRMT1 FP inh -0.5, HTRA1 inh -5.4, TCR-CD3 inh 0.1, ABHD4 inh 4.5, rCAG RNA binder 8.0 and SIAE inh 2.8.
`C[C@H]1[C@@H](OC(=O)Nc2cc(Cl)ccc2Cl)CC[C@@]23CCCN2C(=O)CCC[C@@H]13` gave PRMT1 FP inh -5.2, ABHD4 inh 3.7 and SIAE inh -3.1.
Screening N#C/C(=C\c1ccccc1OCc1ccc(C(=O)O)cc1)c1ccccc1 returned PRMT1 FP inh 3.8, HTRA1 inh -30.5, TCR-CD3 inh 8.2, ABHD4 inh -1.8, rCAG RNA binder 34.9*, SIAE inh -8.9, rCAG binder conf 29.8 and DNA CAG counter 5.3*.
`CCOC(=O)C1=NOC(C(=O)NC2CCCC2)(C(=O)c2ccc(OC)cc2)C1` (stereo unspecified) gave PRMT1 FP inh -1.9, ABHD4 inh 1.9, rCAG RNA binder 3.3 and SIAE inh 5.2.
`COc1cc([C@@H]2CC=C(C(=O)O)[C@H](c3ccc(Cl)cc3)N2S(=O)(=O)c2ccc(C)cc2)cc(OC)c1OC` gave PRMT1 FP inh -0.3, HTRA1 inh -13.4, TCR-CD3 inh 4.2, ABHD4 inh 17.1, rCAG RNA binder 35.3*, SIAE inh -7.3, rCAG binder conf 34.2 and DNA CAG counter 7.6*.
O=C1C(Cl)=C(N2CCCCC2)C(=O)N1c1ccccc1Cl was read as PRMT1 FP inh 17.1, HTRA1 inh -7.5, TCR-CD3 inh -0.4, ABHD4 inh 4.9, rCAG RNA binder -3.2 and SIAE inh 13.9.
`O=C(Nc1cccc([N+](=O)[O-])c1)c1cc2ccccc2cc1O` gave PRMT1 FP inh 1.0, HTRA1 inh -4.5, TCR-CD3 inh 5.5, ABHD4 inh 6.7, rCAG RNA binder 39.0*, SIAE inh -4.7, rCAG binder conf 37.3* and DNA CAG counter 15.8*.
COCCN(C(=O)CSc1nnc(C)n1Cc1ccccc1)c1c(N)n(Cc2ccccc2)c(=O)[nH]c1=O was read as HTRA1 inh -1.8.
`C=CCN1[C@@H](CC(C)C)COc2cccc(N3CCSCC3)c2S1(=O)=O` gave PRMT1 FP inh -1.7, ABHD4 inh -1.1, rCAG RNA binder 2.1 and SIAE inh -0.5.
O=C(CCn1nnc(-c2cccs2)n1)NCc1cccs1 was read as PRMT1 FP inh -6.9, ABHD4 inh 1.8, rCAG RNA binder -0.5 and SIAE inh -3.6.
Screening O=C(Nc1cccc(Cl)c1)OCCN1CCCC12CCC(c1ccccc1)CC2 (stereo unspecified) returned PRMT1 FP inh -0.1, ABHD4 inh 5.9 and SIAE inh 6.2.
CCOc1ccc([C@@H]2CC=C(C(=O)O)[C@H](c3ccc(F)cc3)N2S(=O)(=O)c2ccc(C)cc2)cc1 was read as PRMT1 FP inh 0.8, HTRA1 inh -13.4, TCR-CD3 inh -6.0, ABHD4 inh 5.0, rCAG RNA binder 51.6*, SIAE inh -3.8, rCAG binder conf 51.2* and DNA CAG counter 14.8*.
`COc1ccc(Cl)cc1C(=O)NNC(=O)C1COc2ccccc2O1` (stereo unspecified) gave PRMT1 FP inh -3.1, HTRA1 inh 6.1, TCR-CD3 inh 4.6, ABHD4 inh -2.7, rCAG RNA binder 3.0 and SIAE inh 4.2.
O=S(=O)(Nc1ncccn1)c1ccc(NC(=S)N2CCN(c3cccc(C(F)(F)F)c3)CC2)cc1 was read as PRMT1 FP inh 0.3, HTRA1 inh -1.7, TCR-CD3 inh 4.1, ABHD4 inh 1.2, rCAG RNA binder 49.9*, SIAE inh 4.8, rCAG binder conf 58.6* and DNA CAG counter 15.6*.
`CS(=O)(=O)c1sc2nc(-c3cccs3)cc(-c3ccccc3)c2c1N` gave PRMT1 FP inh 64.6*, HTRA1 inh -60.5, TCR-CD3 inh 10.4, ABHD4 inh 6.0, rCAG RNA binder 65.0*, SIAE inh -51.9, rCAG binder conf 70.3* and DNA CAG counter 35.9*.
`O=C(CC1C[C@H](C(=O)N2CCOCC2)[C@@]2(CCC3CCCC3)c3[nH]c4ccccc4c3CCN2C1=O)NCCCn1ccnc1` (stereo partly specified) gave PRMT1 FP inh -1.3, HTRA1 inh 3.2, TCR-CD3 inh -0.3, ABHD4 inh 3.3, rCAG RNA binder 35.1*, SIAE inh 2.0, rCAG binder conf 1.8 and DNA CAG counter 2.1.
`Nc1ncnc2nc(Sc3ccc(Cl)cc3)[nH]c12` gave PRMT1 FP inh -0.8, HTRA1 inh 6.2, TCR-CD3 inh 2.6, ABHD4 inh 4.2, rCAG RNA binder -1.2 and SIAE inh -0.7.
`COc1ccc(-c2nnc(Nc3ccc(S(=O)(=O)Nc4nccs4)cc3)c3ccccc23)cc1` gave PRMT1 FP inh 6.1, HTRA1 inh -7.0, TCR-CD3 inh 5.9, ABHD4 inh -5.5, rCAG RNA binder 35.0*, SIAE inh -20.5, rCAG binder conf 49.7* and DNA CAG counter 19.0*.
COC(=O)c1ccc(Cn2ccc3ccc(-c4ccc5ccn(C(=O)c6ccccc6C)c5c4)cc32)cc1 was read as PRMT1 FP inh -3.0, ABHD4 inh -3.9, rCAG RNA binder 7.0 and SIAE inh 3.0.
Screening Cc1ccc(C(=O)Nc2ccccc2C(=O)O)cc1S(=O)(=O)NCc1ccccc1 returned PRMT1 FP inh 4.9, HTRA1 inh -15.7, TCR-CD3 inh -8.3, ABHD4 inh -31.7, rCAG RNA binder 63.5*, SIAE inh -16.9, rCAG binder conf 50.0* and DNA CAG counter 17.3*.
Screening CC1CCCN(S(=O)(=O)c2ccc(C(=O)Nc3nnc(-c4ccco4)o3)cc2)C1 (stereo unspecified) returned PRMT1 FP inh -2.2, HTRA1 inh 8.3, TCR-CD3 inh -3.5, ABHD4 inh -4.5, rCAG RNA binder 41.1*, SIAE inh 9.8, rCAG binder conf 37.9* and DNA CAG counter 13.2*.
CCOc1ccc(-n2c(=S)sc3c(=O)[nH]c(SCC(=O)N4CCC(C)CC4)nc32)cc1 was read as PRMT1 FP inh -2.2, HTRA1 inh -5.2, TCR-CD3 inh 0.1, ABHD4 inh 0.7, rCAG RNA binder 14.9 and SIAE inh 1.1.
Screening COC(=O)[C@]12C[C@H](CC(=O)N3CCOCC3)C(=O)N(CCc3ccc(OC)c(OC)c3)C1=C[C@H](C(C)C)O[C@@H]2C1CC1 returned PRMT1 FP inh -6.4, ABHD4 inh 2.3, rCAG RNA binder -2.4 and SIAE inh 3.4.
Screening O=C(O)c1c2c(nc3ccc(S(=O)(=O)N4CCC(C(=O)NCc5ccccc5Cl)CC4)cc13)CCCC2 returned PRMT1 FP inh 7.8, HTRA1 inh -1.7, TCR-CD3 inh 2.0, ABHD4 inh -0.5, rCAG RNA binder 39.3*, SIAE inh 4.6, rCAG binder conf 36.5* and DNA CAG counter 9.5*.
